Assay results reported in ChEMBL document CHEMBL4406880, “Design, synthesis, and bioactivity of dihydropyrimidine derivatives as kinesin spindle protein inhibitors” (Bioorg Med Chem, 2019).

Tests used:
Format in all cases: functional
[1] = test system: SNB-75; experiment: Cell cycle arrest in human SNB75 cells assessed as accumulation in preG1 phase at 2 uM incubated for 24 hrs by propidium iodide based flow cytometry (reference value: 1.85 %)
How it was run: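 SNB-75 cells were exposed to 2 µM for 24 h at 37 °C, 5% CO2, then washed with PBS and fixed in 70% ethanol on ice for 15 min. They were stained 1 h at room temperature with 50 µg/mL propidium iodide, 0.1 mg/mL RNase A and 0.05% Triton X-100. DNA content was read by flow cytometry to give the % of cells in pre-G1, G0/G1, S and G2/M.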

[2] = test system: UO-31; experiment: Growth inhibition of human UO31 cells assessed as cell viability at 0.1 uM incubated for 48 hrs by sulforhodamine B assay; conditions: UO-31, 48 h, read-out: Activity
[3] = test system: MOLT-4; experiment: Growth inhibition of human MOLT4 cells assessed as cell viability at 0.001 uM incubated for 48 hrs by sulforhodamine B assay relative to control; conditions: MOLT-4, 48 h, read-out: Activity
[4] = test system: A498; experiment: Growth inhibition of human A498 cells assessed as cell viability at 0.001 uM incubated for 48 hrs by sulforhodamine B assay relative to control; conditions: A498, 48 h, read-out: Activity
[5] = test system: COLO 205; experiment: Growth inhibition of human COLO205 cells assessed as cell viability at 0.001 uM incubated for 48 hrs by sulforhodamine B assay relative to control; conditions: COLO 205, 48 h, read-out: Activity
[6] = test system: DU-145; experiment: Growth inhibition of human DU145 cells assessed as cell viability at 100 uM incubated for 48 hrs by sulforhodamine B assay; conditions: DU-145, 48 h, read-out: Activity
[7] = test system: UACC-62; experiment: Growth inhibition of human UACC62 cells incubated for 48 hrs by sulforhodamine B assay; conditions: UACC-62, 48 h
How it was run: (§1)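 NCI-60 five-dose SRB assay. Cells were exposed for 48 h to tenfold dilutions of 0.01, 0.1, 1, 10 and 100 µM, in RPMI 1640 with 5% FBS. Plates fixed with TCA at the time of drug addition served as the time-zero reference. GI50 is the concentration giving a 50% reduction in net growth. TGI is total growth inhibition. LC50 is a net 50% loss of the initial cells.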

[8] = test system: DU-145; experiment: Growth inhibition of human DU145 cells incubated for 48 hrs by sulforhodamine B assay; conditions: DU-145, 48 h
How it was run: (§2)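 NCI-60 five-dose mode: five tenfold dilutions (0.01, 0.1, 1, 10, 100 µM) are applied for 48 h to cells in RPMI 1640 with 5% FBS at 37 °C. Endpoint is TCA fixation with sulforhodamine B read at 515 nm. % growth comes from the 0 h and control absorbances. GI50 is the concentration giving a 50% reduction in net cell growth.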

[9] = test system: HCT-116; experiment: Growth inhibition of human HCT116 cells incubated for 48 hrs by sulforhodamine B assay; conditions: HCT-116, 48 h; how it was run: as §2
[10] = test system: NCI/ADR-RES; experiment: Growth inhibition of human NCI/ADR-RES cells assessed as cell viability at 0.001 uM incubated for 48 hrs by sulforhodamine B assay relative to control; conditions: read-out: Activity
[11] = test system: HCT-116; experiment: Growth inhibition of human HCT116 cells assessed as cell viability at 100 uM incubated for 48 hrs by sulforhodamine B assay; conditions: HCT-116, 48 h, read-out: Activity
[12] = test system: A549; experiment: Growth inhibition of human A549/ATCC cells assessed as cell viability at 100 uM incubated for 48 hrs by sulforhodamine B assay; conditions: A549, 48 h, read-out: Activity; how it was run: as §2
[13] = test system: A549; experiment: Growth inhibition of human A549/ATCC cells incubated for 48 hrs by sulforhodamine B assay; conditions: A549, 48 h; how it was run: as §2
[14] = test system: NCI-H322M; experiment: Growth inhibition of human NCI-H322M cells assessed as cell viability at 0.1 uM incubated for 48 hrs by sulforhodamine B assay; conditions: read-out: Activity
[15] = test system: SN12C; experiment: Growth inhibition of human SN12C cells incubated for 48 hrs by sulforhodamine B assay
How it was run: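 NCI-60 five-dose assay, SRB end-point, same culture conditions. Compound is tested at tenfold dilutions of 0.01, 0.1, 1, 10 and 100 µM for 48 h at 37 °C, with DMSO/PBS vehicle controls. Percentage growth at each concentration is taken against untreated cells and a time-zero plate. GI50 is 50% net growth decrease, TGI is total growth inhibition, and LC50 is 50% loss of initial cells.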

[16] = test system: KM12; experiment: Growth inhibition of human KM12 cells assessed as cell viability at 100 uM incubated for 48 hrs by sulforhodamine B assay; conditions: KM12, 48 h, read-out: Activity
[17] = test system: BT-549; experiment: Growth inhibition of human BT549 cells incubated for 48 hrs by sulforhodamine B assay; conditions: BT-549, 48 h; how it was run: as §2
[18] = test system: MCF7; experiment: Growth inhibition of human MCF7 cells assessed as cell viability at 0.1 uM incubated for 48 hrs by sulforhodamine B assay; conditions: MCF7, 48 h, read-out: Activity
[19] = test system: Hs-578T; experiment: Growth inhibition of human Hs 578T cells assessed as cell viability at 0.001 uM incubated for 48 hrs by sulforhodamine B assay relative to control; conditions: read-out: Activity
[20] = test system: CAKI-1; experiment: Growth inhibition of human Caki1 cells assessed as cell viability at 0.001 uM incubated for 48 hrs by sulforhodamine B assay relative to control; conditions: CAKI-1, 48 h, read-out: Activity
[21] = test system: UACC-257; experiment: Growth inhibition of human UACC257 cells incubated for 48 hrs by sulforhodamine B assay; conditions: UACC-257, 48 h; how it was run: as §1
[22] = read-out: LC50 (the source's name)
[23] = read-out: pLC50 (the source's name) (converted)

**Q.** CC1=C(C(=O)OCc2ccccc2)C(c2ccc3c(c2)OCO3)n2c(nc3ccccc32)N1 (racemic) was tested. Which Activity [1] did it give?
**A.** Its Activity is 24.82%.

**Q.** What about the viability at 0.1 µM [2] of the same molecule?
**A.** The viability at 0.1 µM was 93%.

**Q.** And the viability at 0.001 µM [3]?
**A.** Its viability at 0.001 µM is 96%.

**Q.** And the viability at 0.001 µM [4]?
**A.** Its viability at 0.001 µM is 81%.

**Q.** And the viability at 0.001 µM [5]?
**A.** The viability at 0.001 µM was 95%.

**Q.** What about the viability at 100 µM [6] of the same molecule?
**A.** Its viability at 100 µM is 41%.

**Q.** What about the GI50 ([7]; read-out: GI50) of the same molecule?
**A.** The GI50 was 0.38 µM.

**Q.** And the CC50 [7, 22]?
**A.** The CC50 was greater than 100 µM.

**Q.** And the TGI ([7]; read-out: TGI)?
**A.** Its TGI is greater than 100 µM.

**Q.** And the GI50 ([7]; read-out: pGI50 (converted))?
**A.** Its GI50 is 0.38 µM.

**Q.** What about the CC50 [7, 23] of the same molecule?
**A.** The CC50 was greater than 100 µM.

**Q.** And the TGI ([7]; read-out: pTGI)?
**A.** Its TGI is greater than 100 µM.

**Q.** And the GI50 ([8]; read-out: GI50)?
**A.** Its GI50 is 0.59 µM.

**Q.** What about the CC50 [8, 22] of the same molecule?
**A.** Its CC50 is greater than 100 µM.

**Q.** And the TGI ([8]; read-out: TGI)?
**A.** Its TGI is greater than 100 µM.

**Q.** What about the GI50 ([8]; read-out: pGI50 (converted)) of the same molecule?
**A.** Its GI50 is 0.589 µM.

**Q.** What about the CC50 [8, 23] of the same molecule?
**A.** Its CC50 is greater than 100 µM.

**Q.** What about the TGI ([8]; read-out: pTGI) of the same molecule?
**A.** Its TGI is greater than 100 µM.

**Q.** And the GI50 ([9]; read-out: GI50)?
**A.** Its GI50 is 0.47 µM.

**Q.** And the LC50 ([9]; read-out: LC50)?
**A.** Its LC50 is greater than 100 µM.

**Q.** What about the TGI ([9]; read-out: TGI) of the same molecule?
**A.** Its TGI is greater than 100 µM.

**Q.** What about the GI50 ([9]; read-out: pGI50 (converted)) of the same molecule?
**A.** Its GI50 is 0.479 µM.

**Q.** And the LC50 ([9]; read-out: pLC50 (converted))?
**A.** The LC50 was greater than 100 µM.

**Q.** And the TGI ([9]; read-out: pTGI)?
**A.** Its TGI is greater than 100 µM.

**Q.** And the viability at 0.001 µM [10]?
**A.** Its viability at 0.001 µM is 93%.

**Q.** And the viability at 100 µM [11]?
**A.** The viability at 100 µM was 18%.

**Q.** And the viability at 100 µM [12]?
**A.** The viability at 100 µM was 10%.

**Q.** And the GI50 ([13]; read-out: GI50)?
**A.** The GI50 was 0.68 µM.

**Q.** And the CC50 [13, 22]?
**A.** The CC50 was greater than 100 µM.

**Q.** What about the TGI ([13]; read-out: TGI) of the same molecule?
**A.** Its TGI is greater than 100 µM.

**Q.** And the GI50 ([13]; read-out: pGI50 (converted))?
**A.** Its GI50 is 0.676 µM.

**Q.** What about the CC50 [13, 23] of the same molecule?
**A.** Its CC50 is greater than 100 µM.

**Q.** What about the TGI ([13]; read-out: pTGI) of the same molecule?
**A.** Its TGI is greater than 100 µM.

**Q.** What about the viability at 0.1 µM [14] of the same molecule?
**A.** Its viability at 0.1 µM is 99%.

**Q.** What about the CC50 [15, 22] of the same molecule?
**A.** The CC50 was greater than 100 µM.

**Q.** What about the TGI ([15]; read-out: TGI) of the same molecule?
**A.** Its TGI is greater than 100 µM.

**Q.** And the CC50 [15, 23]?
**A.** The CC50 was greater than 100 µM.

**Q.** What about the TGI ([15]; read-out: pTGI) of the same molecule?
**A.** The TGI was greater than 100 µM.

**Q.** And the viability at 100 µM [16]?
**A.** The viability at 100 µM was 18%.

**Q.** And the GI50 ([17]; read-out: GI50)?
**A.** Its GI50 is 0.92 µM.

**Q.** And the CC50 [17, 22]?
**A.** The CC50 was greater than 100 µM.

**Q.** What about the TGI ([17]; read-out: TGI) of the same molecule?
**A.** Its TGI is greater than 100 µM.

**Q.** And the GI50 ([17]; read-out: pGI50 (converted))?
**A.** Its GI50 is 0.912 µM.

**Q.** And the CC50 [17, 23]?
**A.** The CC50 was greater than 100 µM.

**Q.** What about the TGI ([17]; read-out: pTGI) of the same molecule?
**A.** The TGI was greater than 100 µM.

**Q.** And the viability at 0.1 µM [18]?
**A.** The viability at 0.1 µM was 87%.

**Q.** And the viability at 0.001 µM [19]?
**A.** Its viability at 0.001 µM is 87%.

**Q.** And the viability at 0.001 µM [20]?
**A.** Its viability at 0.001 µM is 83%.

**Q.** And the GI50 ([21]; read-out: GI50)?
**A.** The GI50 was 0.98 µM.

**Q.** What about the LC50 (concentration killing 50% of the initial cells) ([21]; read-out: LC50) of the same molecule?
**A.** The LC50 (concentration killing 50% of the initial cells) was greater than 100 µM.

**Q.** What about the TGI ([21]; read-out: TGI) of the same molecule?
**A.** Its TGI is greater than 100 µM.

**Q.** What about the GI50 ([21]; read-out: pGI50 (converted)) of the same molecule?
**A.** Its GI50 is 0.977 µM.

**Q.** What about the LC50 (concentration killing 50% of the initial cells) ([21]; read-out: pLC50 (converted)) of the same molecule?
**A.** Its LC50 (concentration killing 50% of the initial cells) is greater than 100 µM.

**Q.** What about the TGI ([21]; read-out: pTGI) of the same molecule?
**A.** The TGI was greater than 100 µM.
